Data published in ChEMBL document CHEMBL3608239, “Identification and optimisation of a 4',5-bisthiazole series of selective phosphatidylinositol-3 kinase alpha inhibitors” (Bioorg Med Chem Lett, 2015).

Key:
[1] = Permeability of the compound from apical to basolateral side in human Caco2 cells; format: ADME, cell-based; conditions: Caco-2, read-out: permeability
[2] = Permeability of the compound from basolateral to apical side in human Caco2 cells; format: ADME, cell-based; conditions: Caco-2, read-out: permeability
[3] = Plasma concentration in athymic nude mouse at 10 mg/kg, iv after 2 hrs; format: ADME, organism-based
How it was run: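 Female athymic nude mice, conscious, with free access to food, given a bolus intravenous dose of 10 mg kg-1. Plasma levels measured 1 and 2 h after dosing.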

[4] = Oral bioavailability in Sprague-Dawley rat at 3 mg/kg; format: ADME, organism-based; conditions: in vivo
How it was run: (§1)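 Female Sprague-Dawley rats, conscious, permanently cannulated, with free access to food. Dosed 1.0 mg kg-1 intravenously or 3.0 mg kg-1 orally as a suspension. Blood levels followed from 5 min to 48 h after dosing.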

Rattus norvegicus = assay: Volume of distribution in Sprague-Dawley rat at 3 mg/kg, po; format: ADME, organism-based; conditions: in vivo; how it was run: as §1

Papp A→B [1]	Papp B→A [2]	concentration at 2 h [3]	bioavailability [4]	Vd (Rattus norvegicus)	SMILES
1.4 ×10⁻⁶ cm/s	7.7 ×10⁻⁶ cm/s				Cc1nc(NC(=O)N2CCC[C@H]2C(N)=O)sc1-c1ccc(S(C)(=O)=O)c(F)c1
14.5 ×10⁻⁶ cm/s	17.4 ×10⁻⁶ cm/s	< 50 nM			Cc1nc(NC(=O)N2CCC[C@@]2(C)C(N)=O)sc1-c1csc(C(C)(C)C)n1
11.1 ×10⁻⁶ cm/s	17.4 ×10⁻⁶ cm/s				Cc1nc(NC(=O)N2CC[C@H](C)[C@H]2C(N)=O)sc1-c1csc(C(C)(C)C)n1
0.9 ×10⁻⁶ cm/s	12.4 ×10⁻⁶ cm/s				Cc1nc(NC(=O)N2CC[C@H](O)[C@H]2C(N)=O)sc1-c1csc(C(C)(C)C)n1
5.5 ×10⁻⁶ cm/s	20.7 ×10⁻⁶ cm/s				Cc1nc(NC(=O)N2C[C@H](F)C[C@H]2C(N)=O)sc1-c1csc(C(C)(C)C)n1
0.7 ×10⁻⁶ cm/s	8.4 ×10⁻⁶ cm/s				Cc1nc(NC(=O)N2C[C@H](O)C[C@H]2C(N)=O)sc1-c1csc(C(C)(C)C)n1
1.2 ×10⁻⁶ cm/s	20.8 ×10⁻⁶ cm/s				Cc1nc(NC(=O)N2C[C@@H](O)C[C@H]2C(N)=O)sc1-c1csc(C(C)(C)C)n1
			59%	3.3 L/kg	Cc1nc(NC(=O)N2C[C@H](N(C)C)C[C@H]2C(N)=O)sc1-c1csc(C2(C)CC2)n1
